# A selection: hits, their analogues and other compounds. The true share with any hit is near 2.7%.
# HNF4A DNA FP = change in binding of human HNF4 alpha to DNA | activity change, % at 10 µM | HNF4a-FITC DNA binding, fluorescence polarization, 1 h | P41235 | 360,000 tested, 0.3% active; in the data active = activity change above about 30%, passing the limit was not always enough
# PP1 inh = PP1-alpha (human) inhibition in PP5 counter-screen | inhibition, % at 6.7 µM | P62136 | purified PP1alpha, OMFP fluorescence | 320,000 tested, 0.9% active;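 active = inhibition above the mean inhibition of all tested compounds plus 3 SD, computed separately for each screening campaign, cut at about 15% in these data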
# NadD inh = inhibitors of Staphylococcus aureus NadD | AID 602399 | 360,000 tested, 0.78% active | inhibition, % at 20 µM | purified NadD enzyme, colorimetric absorbance read-out; in the data active = inhibition above about 26%
# TPT1 inh = C. albicans TPT1 enzyme inhibition; inhibition, % at 5 µM; 300,000 tested, 0.81% active; AID 1962; recombinant caTPT1, FP RNA substrate dephosphorylation;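 active = inhibition above the mean of all tested compounds plus 3 SD, set per screening campaign, cut at about 24% in these data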;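 note: plate controls were DMSO alone for no effect and ferristatin control at 100 nM for full effect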
# Rpn11 block = inhibitors of human proteasome Rpn11. inhibition, % at 20 µM. human 26S proteasome, Ub4-pepOG fluorescence polarization; 20S core pre-blocked with epoxomicin. 360,000 tested, 0.59% active;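 active = inhibition at 20 µM, scaled to each plate's controls, above about 33%, limit read from the data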
# Target sequence (O00487 whole entry, looked up): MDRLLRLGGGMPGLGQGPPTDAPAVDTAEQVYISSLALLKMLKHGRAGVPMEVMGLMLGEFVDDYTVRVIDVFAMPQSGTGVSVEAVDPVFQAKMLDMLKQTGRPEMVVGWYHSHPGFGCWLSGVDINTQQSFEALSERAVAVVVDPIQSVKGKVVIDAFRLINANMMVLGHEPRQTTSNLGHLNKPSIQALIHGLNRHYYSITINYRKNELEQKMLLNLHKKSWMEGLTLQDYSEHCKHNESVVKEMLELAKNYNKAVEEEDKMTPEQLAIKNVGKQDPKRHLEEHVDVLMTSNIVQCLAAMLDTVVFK
# CSN inh = inhibitors of human CSN-mediated cullin deneddylation; Purified CSN, SCF-Nedd8-OG deneddylation, fluorescence polarization; 360,000 tested, 0.38% active; inhibition, % at 12.5 µM; Q92905;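 active = pattern-corrected inhibition above about 35%, with an unprinted fluorescence ratio check between 0.5 and 1.5, limit read from the data, passing the limit was not always enough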;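 note: 0% = enzyme with substrate and 100% = substrate without enzyme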
# Target sequence (Q92905 whole entry, looked up, one chain of several): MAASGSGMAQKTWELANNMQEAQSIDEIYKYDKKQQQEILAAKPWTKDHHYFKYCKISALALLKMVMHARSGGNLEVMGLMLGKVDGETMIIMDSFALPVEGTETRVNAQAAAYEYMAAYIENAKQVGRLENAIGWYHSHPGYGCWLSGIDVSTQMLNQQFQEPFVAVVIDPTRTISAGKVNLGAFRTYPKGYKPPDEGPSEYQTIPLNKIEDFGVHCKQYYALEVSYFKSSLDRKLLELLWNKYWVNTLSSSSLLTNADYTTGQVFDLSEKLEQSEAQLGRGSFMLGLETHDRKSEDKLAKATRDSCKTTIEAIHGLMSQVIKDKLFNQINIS
#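 Assay system: purified human Csn5 enzyme expressed in HEK293T cells; Input: 0.24 nM Csn5 enzyme, final concentration; Reagent: 10 nM SCFSkp2-Nedd8OG; Compound dosing: 12.5 µM single point; Times: reaction 90 min, room temperature; Technique: fluorescence polarization readout.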
# PP1 confirm = human PP1 phosphatase inhibition, confirmation. purified PP1alpha, OMFP substrate fluorescence. shares compounds with PP1 inh. 1,900 tested, 52% active. inhibition, % at 6.7 µM. AID 2358;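 active = mean PP1 inhibition above a set limit taken from the earlier primary screen, cut at about 15% in these data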
# PP5 counter = counter-screen for PP1 inhibitors: human PP5 phosphatase inhibition. 1,900 tested, 4% active. shares compounds with PP1 inh. AID 2360. purified PP5c, OMFP fluorescence. inhibition, % at 6.7 µM;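 active = mean PP5 inhibition over triplicate wells above about 9.5% taken from the earlier PP1 screen, limit read from the data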
# * = called active by the depositor; nt = no result given.
SMILES,HNF4A DNA FP,PP1 inh,NadD inh,TPT1 inh,Rpn11 block,CSN inh,PP1 confirm,PP5 counter
O=C(COC(=O)CC1CCCC1)Nc1ccc(Cl)cn1,8.8,-3.1,-0.5,nt,-3.1,-2.0,nt,nt
CCC1Nc2ncnc(N3CCCCC3)c2N(Cc2ccc(C)cc2)C1=O (centres undefined),-0.4,nt,-0.3,nt,1.8,1.6,nt,nt
COc1cc(C2c3sc(=O)[nH]c3SC3C(=O)N(c4ccc(Br)cc4)C(=O)C32)ccc1O (centres undefined),-0.9,1.3,-3.6,-0.5,4.8,1.2,nt,nt
CC(C)(C)[C@H]1COC(=O)CCC/C=C/C[C@H](CC(=O)NCCO)C(=O)N1,-3.1,nt,-4.4,nt,0.3,-6.4,nt,nt
CCCOc1ccc(C2C(C(=O)c3ccc(C)o3)=C(O)C(=O)N2Cc2ccco2)cc1 (centres undefined),-3.8,27.0*,16.1,4.9,4.3,8.3,38.9*,-3.6
O=C(O)COc1ccccc1/C=N/Nc1ccc(S(=O)(=O)Nc2ccc(Cl)cc2)cc1[N+](=O)[O-],-3.4,18.9*,25.7,0.2,1.8,-7.5,14.0,-2.6
Cc1cnc(NC(=O)CSc2nnc3ncccn23)s1,3.7,21.6*,5.9,-5.6,-1.1,1.6,-4.2,-6.4
CN(C)CCN1CCN(C(c2cc3ccccc3o2)c2nnnn2C(C)(C)C)CC1 (centres undefined),-4.0,nt,-7.4,nt,nt,-0.7,nt,nt
COc1ccccc1-n1c(SCC(=O)NC(C)(C)C)nc(O)cc1=O,0.9,0.6,3.5,-3.7,2.1,-1.2,nt,nt
CCCOc1ccc(C2C(C(=O)c3cc4ccccc4o3)=C(O)C(=O)N2c2cc(C)on2)cc1 (centres undefined),-1.5,27.4*,10.4,2.0,-0.7,0.0,34.4*,1.5
Cc1cc(C(=O)OCC(=O)N(C)c2c(N)n(Cc3ccccc3)c(=O)[nH]c2=O)c(C)n1-c1ccccc1,4.4,20.5*,11.4,nt,7.8,6.6,0.3,-0.7
O=c1cc(-c2ccccc2)[nH]n1-c1nc2ccccc2s1,2.8,18.1*,0.8,-2.6,13.8,-4.0,7.9,2.0
O=C1CCCN1c1ccc(C(=O)N(Cc2nnc(-c3ccc(Cl)cc3)o2)C2CC2)cc1,1.9,18.5*,-0.3,0.6,1.7,-1.9,-3.0,-4.9
COc1ccc(S(=O)(=O)Nc2cc3c4c(c2)CC(=O)N4CCC3)cc1OC,0.4,nt,-1.3,nt,-2.5,0.7,nt,nt
CC(Oc1ccc(F)cc1)C(=O)Nc1nc(-c2ccccn2)cs1 (centres undefined),0.3,20.8*,-1.4,2.6,1.5,1.7,32.1*,-0.2
COc1cccc(NC(=O)c2cc(-c3ccco3)nc3ccccc23)c1,2.4,17.9*,1.7,0.8,12.9,5.3,3.1,0.2
COc1ccc(-n2c3c(cc(C(=O)NNc4ccccc4C)c2=O)C(=O)CC(C)(C)C3)cc1,-2.6,18.2*,1.2,-5.6,0.5,-1.9,0.6,-3.2
COc1cc(/C=C2\SC(=N)N(c3ccc(F)cc3)C2=O)ccc1O,14.3,26.4*,6.6,20.5,21.0,8.1,20.1*,-1.0
CC1CC(C)CN(C(=O)C2CCN(C(=O)Nc3ccccc3)CC2)C1 (centres undefined),1.1,-7.9,-5.9,-2.3,0.2,0.9,nt,nt
O=C(Nc1ccccc1)/C(=C\c1ccncc1)NC(=O)c1ccccc1,1.3,-1.1,4.7,-1.0,2.3,-1.3,nt,nt
COCCN(CCOC)S(=O)(=O)c1ccc(C(=O)Nc2nnc(C3CC3)o2)cc1,-1.7,0.6,11.4,2.2,2.2,-2.9,nt,nt
C#CCOCCOCCOCCNc1nc(N2CCN(C(=O)CCCCCCCCCCNC(=O)[C@H]([C@@H](C)CC)n3cc(CCCCCN)nn3)CC2)nc(N2CCN(C(=O)CCCCCCCCCCNC(=O)[C@H](CO)n3cc(CCCCCN)nn3)CC2)n1,13.7,53.2*,21.3,-1.8,-11.8,6.3,25.6*,-2.1
Cc1ccc2nc(N3C(=O)C(O)=C(C(=O)c4ccco4)C3c3cccs3)sc2c1 (centres undefined),-1.4,28.4*,20.9,1.9,34.3,11.4,28.0*,0.0
CN1C(=O)/C(=C/c2ccc(OCc3cccc(F)c3)cc2)NC1=S,5.6,-1.2,3.8,-0.1,1.2,-3.7,nt,nt
O=C(NCc1ccc(F)cc1)c1cc(C2CCCN(C(=O)c3ccccn3)C2)on1 (centres undefined),1.2,nt,1.8,nt,-4.4,-0.3,nt,nt
SMILES,HNF4A DNA FP,PP1 inh,NadD inh,TPT1 inh,Rpn11 block,CSN inh,PP1 confirm,PP5 counter
CN(CC1CCCO1)S(=O)(=O)c1ccc(C(=O)Nc2nc(-c3ccccn3)cs2)cc1 (centres undefined),2.2,28.6*,6.4,0.9,23.0,7.9,27.8*,-3.2
O=C(Nc1nc(-c2ccccn2)cs1)c1cccc(-n2cnnn2)c1,-3.0,27.1*,9.6,2.6,9.3,12.3,21.3*,-1.8
CC1(C(=O)NS(=O)(=O)c2ccc(C#N)cc2)CCN1C(=O)c1ccccc1CCc1ccccc1 (centres undefined),0.1,nt,-1.9,nt,-5.0,-1.9,nt,nt
CCOC(=O)Cc1cc(=O)n2[nH]c(C)c(-c3ccc(Cl)cc3)c2n1,4.4,24.8*,7.5,3.7,0.8,5.5,18.2*,-5.1
NC(=O)C1CCN(C(=O)c2ccc3c(c2)S(=O)(=O)c2ccccc2C3=O)CC1,-3.0,-4.9,-2.5,-4.0,-0.1,3.0,nt,nt
COCCN(C(=O)COC(=O)Cc1ccc(Cl)cc1Cl)c1c(N)n(Cc2ccccc2)c(=O)[nH]c1=O,-0.9,81.5*,2.4,-2.2,-0.9,2.2,-1.5,-1.0
CN(C)CCOc1ccc(/C(=C(/CCCl)c2ccccc2)c2ccccc2)cc1,-0.9,21.1*,-0.3,-2.6,7.7,-2.1,-8.7,-1.0
C=CCN(c1ccccc1)S(=O)(=O)c1cccc(C(=O)NCc2ccco2)c1,-0.1,nt,-5.1,nt,-1.9,1.9,nt,nt
Cc1noc(C)c1COc1ccc(C(=O)N2CCC(C(N)=O)CC2)cc1,4.2,nt,-2.3,nt,3.3,-4.2,nt,nt
CCOc1ccccc1N1CCN(C(=O)c2ccc(OCC(=O)N3CCOCC3)c(OC)c2)CC1,-3.7,-1.2,-1.9,-2.5,0.2,-1.0,nt,nt
COc1ccc(CC(=O)N(C)Cc2cccc(OC)c2OC)cc1S(=O)(=O)N1CCOCC1,3.6,-1.3,8.5,-2.7,2.1,1.4,nt,nt
Cc1cnc(C(=O)OC(C)C(=O)Nc2cccc3ccccc23)cn1 (centres undefined),-1.6,-2.4,-2.1,-0.9,-3.9,-0.4,nt,nt

# Bioassay records from PubChem.
